“And” between values parts separate entries of the source, which are not always exact repeats. Equal values may be shown once.
Experiments:
Fibroblast = assay: Multiplex assay against human fibroblast; type: toxicity, cell-based
How it was run: (§1)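 Cells stained live at seeding with Hoechst33342, BioTracker Green Microtubule Cytoskeleton Dye, MitoTracker Red and Annexin V Alexa Fluor 680 were imaged on a CQ1 microscope at 37°C and 5% CO2 after compound addition. Their classification by CellPathfinder machine-learning gating ran from Hoechst high-intensity objects versus normal cells, to healthy, pyknosed or fragmented nuclei among normal cells, to mitotic or apoptotic among pyknosed cells. Tubulin, mitochondrial-mass and membrane-permeability phenotypes are per cents of healthy-nucleus cells.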

HEK-293T = assay: Multiplex assay against HEK293T; type: toxicity, cell-based; conditions: human; how it was run: as §1
[1] = 12 h, 1 µM, compound concentration 1 uM
[2] = 12 h, 10 µM, compound concentration 10 uM
[3] = 24 h, 1 µM, compound concentration 1 uM
[4] = 24 h, 10 µM, compound concentration 10 uM
[5] = 48 h, 1 µM, compound concentration 1 uM
[6] = 48 h, 10 µM, compound concentration 10 uM

Cl.Cl.OCCOCCN1CCN(C(c2ccccc2)c2ccc(Cl)cc2)CC1 (configuration not stated) [HYDROXYZINE HYDROCHLORIDE]
Population Apoptotic (%) (Fibroblast; [1]): 43% and 51% | Population Fragmented Nuclei (%) (Fibroblast; [1]): 11% and 22% | Population Healthy Nuclei (%) (Fibroblast; [1]): 75% and 57% | Population Hoechst High Intensity Objects (%) (Fibroblast; [1]): 1% and 7% | Population Membrane Permeable-Phenotype (%) (Fibroblast; [1]): 0% and 8% | Population Mitochondria Different-Phenotype (%) (Fibroblast; [1]): 4% and 6% | Population Mitotic Cells (%) (Fibroblast; [1]): 56% and 48% | Population Normal (%) (Fibroblast; [1]): 98% and 92% | Population Pyknosed Nuclei (%) (Fibroblast; [1]): 13% and 20% | Population Tubulin-Different-Phenotype (%) (Fibroblast; [1]): 25% and 46% | Total Cell Count (Fibroblast; [1]): 177 and 155 | Population Apoptotic (%) (Fibroblast; [2]): 47% and 40% | Population Fragmented Nuclei (%) (Fibroblast; [2]): 27% and 19% | Population Healthy Nuclei (%) (Fibroblast; [2]): 58% and 47% | Population Hoechst High Intensity Objects (%) (Fibroblast; [2]): 2% and 7% | Population Membrane Permeable-Phenotype (%) (Fibroblast; [2]): 0% and 7% | Population Mitochondria Different-Phenotype (%) (Fibroblast; [2]): 14% and 6% | Population Mitotic Cells (%) (Fibroblast; [2]): 52% and 59% | Population Normal (%) (Fibroblast; [2]): 97% and 92% | Population Pyknosed Nuclei (%) (Fibroblast; [2]): 14% and 32% | Population Tubulin-Different-Phenotype (%) (Fibroblast; [2]): 45% and 58% | Total Cell Count (Fibroblast; [2]): 247 and 178 | Population Apoptotic (%) (Fibroblast; [3]): 30% and 44% | Population Fragmented Nuclei (%) (Fibroblast; [3]): 9% and 26% | Population Healthy Nuclei (%) (Fibroblast; [3]): 78% and 54% | Population Hoechst High Intensity Objects (%) (Fibroblast; [3]): 1% and 5% | Population Membrane Permeable-Phenotype (%) (Fibroblast; [3]): 2% and 5% | Population Mitochondria Different-Phenotype (%) (Fibroblast; [3]): 6% and 3% | Population Mitotic Cells (%) (Fibroblast; [3]): 70% and 55% | Population Normal (%) (Fibroblast; [3]): 98% and 94% | Population Pyknosed Nuclei (%) (Fibroblast; [3]): 12% and 18% | Population Tubulin-Different-Phenotype (%) (Fibroblast; [3]): 30% and 47% | Total Cell Count (Fibroblast; [3]): 163 and 154 | Population Apoptotic (%) (Fibroblast; [4]): 51% and 36% | Population Fragmented Nuclei (%) (Fibroblast; [4]): 28% and 29% | Population Healthy Nuclei (%) (Fibroblast; [4]): 62% and 50% | Population Hoechst High Intensity Objects (%) (Fibroblast; [4]): 1% and 9% | Population Membrane Permeable-Phenotype (%) (Fibroblast; [4]): 1% and 6% | Population Mitochondria Different-Phenotype (%) (Fibroblast; [4]): 10% and 6% | Population Mitotic Cells (%) (Fibroblast; [4]): 48% and 63% | Population Normal (%) (Fibroblast; [4]): 98% and 90% | Population Pyknosed Nuclei (%) (Fibroblast; [4]): 9% and 20% | Population Tubulin-Different-Phenotype (%) (Fibroblast; [4]): 47% and 66% | Total Cell Count (Fibroblast; [4]): 284 and 198 | Population Apoptotic (%) (Fibroblast; [5]): 60% and 42% | Population Fragmented Nuclei (%) (Fibroblast; [5]): 17% and 34% | Population Healthy Nuclei (%) (Fibroblast; [5]): 68% and 56% | Population Hoechst High Intensity Objects (%) (Fibroblast; [5]): 4% and 3% | Population Membrane Permeable-Phenotype (%) (Fibroblast; [5]): 0% and 2% | Population Mitochondria Different-Phenotype (%) (Fibroblast; [5]): 3% and 5% | Population Mitotic Cells (%) (Fibroblast; [5]): 39% and 57% | Population Normal (%) (Fibroblast; [5]): 95% and 96% | Population Pyknosed Nuclei (%) (Fibroblast; [5]): 13% and 9% | Population Tubulin-Different-Phenotype (%) (Fibroblast; [5]): 31% and 44% | Total Cell Count (Fibroblast; [5]): 175 and 155 | Population Apoptotic (%) (Fibroblast; [6]): 80% and 37% | Population Fragmented Nuclei (%) (Fibroblast; [6]): 22% and 36% | Population Healthy Nuclei (%) (Fibroblast; [6]): 69% and 47% | Population Hoechst High Intensity Objects (%) (Fibroblast; [6]): 4% and 6% | Population Membrane Permeable-Phenotype (%) (Fibroblast; [6]): 0% and 11% | Population Mitochondria Different-Phenotype (%) (Fibroblast; [6]): 7% and 2% | Population Normal (%) (Fibroblast; [6]): 95% and 94% | Population Pyknosed Nuclei (%) (Fibroblast; [6]): 8% and 15% | Population Tubulin-Different-Phenotype (%) (Fibroblast; [6]): 62% and 57% | Total Cell Count (Fibroblast; [6]): 272 and 200 | Population Apoptotic (%) (HEK-293T; [1]): 34% and 70% | Population Fragmented Nuclei (%) (HEK-293T; [1]): 7% and 5% | Population Healthy Nuclei (%) (HEK-293T; [1]): 79% and 84% | Population Hoechst High Intensity Objects (%) (HEK-293T; [1]): 6% and 9% | Population Membrane Permeable-Phenotype (%) (HEK-293T; [1]): 0% | Population Mitochondria Different-Phenotype (%) (HEK-293T; [1]): 48% and 58% | Population Mitotic Cells (%) (HEK-293T; [1]): 66% and 29% | Population Normal (%) (HEK-293T; [1]): 93% and 90% | Population Pyknosed Nuclei (%) (HEK-293T; [1]): 13% and 9% | Population Tubulin-Different-Phenotype (%) (HEK-293T; [1]): 24% and 28% | Total Cell Count (HEK-293T; [1]): 394 and 362 | Population Apoptotic (%) (HEK-293T; [2]): 49% and 68% | Population Fragmented Nuclei (%) (HEK-293T; [2]): 8% and 6% | Population Healthy Nuclei (%) (HEK-293T; [2]): 71% and 73% | Population Hoechst High Intensity Objects (%) (HEK-293T; [2]): 11% and 19% | Population Membrane Permeable-Phenotype (%) (HEK-293T; [2]): 0% and 1% | Population Mitochondria Different-Phenotype (%) (HEK-293T; [2]): 71% and 83% | Population Mitotic Cells (%) (HEK-293T; [2]): 50% and 31% | Population Normal (%) (HEK-293T; [2]): 88% and 80% | Population Pyknosed Nuclei (%) (HEK-293T; [2]): 19% and 20% | Population Tubulin-Different-Phenotype (%) (HEK-293T; [2]): 65% and 59% | Total Cell Count (HEK-293T; [2]): 354 and 327 | Population Apoptotic (%) (HEK-293T; [3]): 22% and 43% | Population Fragmented Nuclei (%) (HEK-293T; [3]): 10% and 11% | Population Healthy Nuclei (%) (HEK-293T; [3]): 78% | Population Membrane Permeable-Phenotype (%) (HEK-293T; [3]): 0% | Population Mitochondria Different-Phenotype (%) (HEK-293T; [3]): 34% and 41% | Population Mitotic Cells (%) (HEK-293T; [3]): 77% and 56% | Population Normal (%) (HEK-293T; [3]): 97% and 86% | Population Pyknosed Nuclei (%) (HEK-293T; [3]): 11% and 9% | Population Tubulin-Different-Phenotype (%) (HEK-293T; [3]): 22% and 17% | Total Cell Count (HEK-293T; [3]): 566 and 481
